Results on 2 substances are retold here after paper PMC6560181 (Cell chemical biology, 2018).

Data set [1] in a line: Mouse nephrotoxicity model, kidney histopathology. The class given is in vivo, mice. As to conditions: 12 mg/kg sc every 2 h, accumulated dose 72 mg/kg.
For data set [2], the system named is polymyxin-resistant P. aeruginosa strain FADDI-PA070. The data set can be described thus: Static time-kill study. The data set is classed as cell-based. Particulars: for log10 CFU/mL kill: 32 μg/mL, 1–4 h polymyxin B, 0.5–6 h octapeptin C4; for antimicrobial effect in time-kill: 1 or 4 μg/mL.
A short description of data set [3]: Carboxyfluorescein leakage from lipid vesicles. As to conditions: vesicles containing lipid A. In short, it runs like this: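 CF-loaded vesicles (50 mM CF; final lipid 5 µM) were made of POPC, POPC/POPG 4:1 or POPC/lipid A 4:1 in 10 mM HEPES pH 7.4 with 150 mM NaCl. Vesicles were exposed for 20 min to lipopeptide at 128–0.06 µg/mL. Leakage was read as CF de-quenching (ex 485 nm, em 520 nm).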

Data set [4] concerns polymyxin-susceptible strains of P. aeruginosa and K. pneumoniae. As to the kind of experiment: MIC by broth microdilution, polymyxin-susceptible strains. The data set is classed as cell-based.
Data set [5] concerns E. coli ATCC 25922 cells. As to the kind of experiment: Inner membrane permeabilisation, SYTOX Green flow cytometry. The class given is cell-based. As to conditions: 1 h at 37°C.
Data set [6] has as its system polymyxin-resistant clinical isolates of P. aeruginosa, A. baumannii and K. pneumoniae. The data set can be described thus: MIC by broth microdilution, polymyxin-resistant clinical isolates. The data set is classed as cell-based.
Data set [7] deals with human red blood cells. The data set can be described thus: Haemolysis of human red blood cells. The class given is cell-based. As to conditions: concentrations up to 100 μg/mL.
In data set [8] the test system is mcr isolates of K. pneumoniae and Escherichia coli. The data set can be described thus: MIC against mcr isolates. As to conditions: mcr isolates (Table S4). The class given is cell-based.
Data set [9] deals with E. coli ATCC 25922 cells. The data set can be described thus: Membrane depolarisation diSC3-5 assay. The data set is classed as cell-based. As to conditions: 30 min incubation.
The format of data set [10] is in vitro ADME. Particulars: rat.
A short description of data set [11]: Acute toxicity after subcutaneous dose in mice. The class given is in vivo. As to conditions: subcutaneous dose of 40 mg/kg.
Details of data set [12]: species or system mice. Particulars: mouse, in vivo, iv, 10 mg/kg.
For data set [13], the system named is P. aeruginosa FADDI-PA070. The data set can be described thus: MIC against P. aeruginosa FADDI-PA070. The data set is classed as cell-based.

With colistin, the kidney histopathology lesions result in data set [1] is “severe Grade 1–2 lesions”. Moreover, the “log10 CFU/mL kill” value in data set [2] is on record as “poor killing activity”. The “antimicrobial effect in time-kill” value in data set [2] is listed as “no antimicrobial effect”. In data set [3], the “leakage from lipid vesicles” value is listed as “destabilised the membrane”. Moreover, the values for the MIC in [4], in data set [6] and in data set [8] were 0.25 to 1 µg/mL, 4 to 128 µg/mL and 4 to 16 µg/mL, respectively. Also, the “membrane disruption (SYTOX Green uptake)” value in [5] was “disrupted both the outer and inner membranes”. In addition, the haemolysis entry in data set [7] is “no detectable haemolysis”. Moreover, in data set [9], the membrane depolarisation result is “induced membrane depolarisation”.

In data set [10], polymyxin B returned a plasma protein binding of 83%. Moreover, the “log10 CFU/mL kill” value in [2] is “six”. In [2], the “antimicrobial effect in time-kill” value is reported as “no antimicrobial effect”. For the same substance, the “final log10 CFU/mL reduction” value in data set [2] (24 h, after regrowth) is listed as “three”. In addition, in data set [3], the “leakage from lipid vesicles” value was “destabilised the membrane”. For the same substance, the MIC was 0.25 to 1 µg/mL in data set [4], 4 to 128 µg/mL in data set [6], 4 to 16 µg/mL in [8] and not below 128 µg/mL in [13]. Further, in data set [5], the “membrane disruption (SYTOX Green uptake)” value is “disrupted both the outer and inner membranes”. Moreover, in data set [11], the acute toxic effects entry is given as “acute toxic effects”. The half-life in data set [12] was 3.6 h. This substance returned a total clearance in data set [12] of 7.3 mL/min/kg. For the same substance, the membrane depolarisation result in data set [9] is listed as “induced membrane depolarisation”.
